The chains are these.
B1: Osa-1-4 twister ribozyme (parent)
chain: CCGCCUAACACUGCCAAUGCCGGUCCCAAGCCCGGAUAAAAGUGGAGGGGGCGG

This series covers variants of B1. Nature of the series: self-cleavage, relative activity (ratio to wild type); higher = more cleavage; co-transcriptional. An outline of the steps: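 A DNA template for a 54-nucleotide Oryza sativa twister ribozyme was synthesised with 97 % wild-type base and 1 % of each other base at the 48 positions downstream of the cleavage site. It was transcribed in vitro for 2 h at 37 °C, allowing co-transcriptional self-cleavage, then reverse-transcribed with a template-switching oligonucleotide, PCR-amplified and deep-sequenced. Cleavage status was scored from reads with or without upstream sequence. Relative activity is fraction cleaved normalised to wild type.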
For C21A G34A, the self-cleavage worked out at 0.91.
To C21A G34U belongs 1.05; to C21A G34C, 0.92; to C21G G51A, 0.07.
As to C21G G51C, the self-cleavage came to 0.02.
Next, C21G G51U: 0.06.
To C21G G47A belongs 0.03.
Consider C21G G47U, for which the self-cleavage came to 0.03.
To C21G G47C belongs 0.04.
To C21U G23C belongs 0.06; to C21U G23A, 0.1.
On to C21U G23U, for which the self-cleavage was determined as 0.06.
Next, C21U C52U: 1.02; C21U C52A: 0.97; C21U C52G: 1.02.
Next, C21A G45U: 0.05; C21A G45C: 0.05.
Next, C21A G45A: 0.05; G22A: 1.05; G22C: 0.19.
Regarding G22C G23C, the self-cleavage came to 0.02.
Next, G22C G23A: 0.06; G22C G23U: 0.03; C21G G23U: 0.07.
Next, C21G G23A: 0.07; C21G G23C: 0.03; C21G C32U: 0.02.
To C21G C32A belongs 0.03; to C21G C32G, 0.06.
Consider C21A U37C, for which the self-cleavage worked out at 0.78.
Next, C21A U37G: 0.94; C21A U37A: 0.92.
Turning to C21G U43G, the self-cleavage is 0.08.
As to C21G U43C, the self-cleavage was 0.05.
On to C21G U43A, for which the self-cleavage stood at 0.09.
To C21G G35U belongs 0.06; to C21G G35C, 0.03.
As for C21G G35A, the self-cleavage was determined as 0.08.
Next, C21U G30C: 0.06.
Next, C21U G30A: 0.04; C21U G30U: 0.04.
Next, G22A G50U: 0.94; G22A G50A: 1.
As for G22A G50C, the self-cleavage stood at 0.68.
Next, C21G C25U: 0.05; C21G C25A: 0.04; C21G C25G: 0.03.
To C21A G48C belongs 0.07.
Next, C21A G48A: 0.06; C21A G48U: 0.05.
Turning to C21U C32A, the self-cleavage is 0.09.
To C21U C32G belongs 0.11.
To C21U C32U belongs 0.13; to C21U C33U, 0.47.
To C21U C33A belongs 0.08; to C21U C33G, 0.07.
Take G22A U18G: the self-cleavage turned out to be 0.94.
Take G22A U18C: the self-cleavage is 0.98.
Take G22A U18A: the self-cleavage came out at 1.02.
Next, C21U U12A: 0.73.
To C21U U12G belongs 0.26; to C21U U12C, 0.33.
Consider C21G G22A, for which the self-cleavage was determined as 0.49.
Turning to C21G G22U, the self-cleavage was determined as 0.5.
To C21G G22C belongs 0.16; to C21A G49C, 0.05.
On to C21A G49A, for which the self-cleavage is 0.07.
Next, C21A G49U: 0.06.
To C21G G54U belongs 0.11.
For the variant C21G G54A, the self-cleavage is 0.07.
On to C21G G54C, for which the self-cleavage came to 0.07.
Next, G22A G35C: 0.11.
Next, G22A G35U: 0.32; G22A G35A: 0.34; C21U C26A: 0.06.
To C21U C26U belongs 0.88; to C21U C26G, 0.12; to C21U U43G, 0.47.
As for C21U U43C, the self-cleavage was found to be 0.32.
To C21U U43A belongs 0.89.
Next, C21U G22U: 0.1; C21U G22C: 0.17.
Next, C21U G22A: 0.26; C21G U12A: 0.08; C21G U12C: 0.04.
Turning to C21G U12G, the self-cleavage came out at 0.06.
Regarding C21G G50U, the self-cleavage worked out at 0.1.
To C21G G50C belongs 0.06.
Next, C21G G50A: 0.09.
Next, C21U G45C: 0.07; C21U G45U: 0.11.
For C21U G45A, the self-cleavage came to 0.22.
To G22A G42A belongs 0.17.
Next, G22A G42C: 0.1; G22A G42U: 0.05.
Next, C21G G45C: 0.02; C21G G45A: 0.04; C21G G45U: 0.02.
For C21G G53U, the self-cleavage was 0.04.
Turning to C21G G53C, the self-cleavage was determined as 0.02.
Consider C21G G53A, for which the self-cleavage came to 0.08.
Next, C21G U24C: 0.04; C21G U24A: 0.06.
Next, C21G U24G: 0.03; C21G U37A: 0.13; C21G U37G: 0.14.
To C21G U37C belongs 0.08.
In the case of C21U G13A, the self-cleavage came out at 0.11.
Take C21U G13C: the self-cleavage came out at 0.03.
Next, C21U G13U: 0.04; C21U G44A: 0.97.
As for C21U G44C, the self-cleavage was 0.99.
On to C21U G44U, for which the self-cleavage was 0.95.
Next, G22A G49C: 0.08; G22A G49A: 0.12.
To G22A G49U belongs 0.09; to G22A G30A, 0.05.
G22A G30U: the self-cleavage was found to be 0.05.
To G22A G30C belongs 0.05; to C21A G54A, 0.29.
To C21A G54C belongs 0.32; to C21A G54U, 0.59; to C21U G51C, 0.09.
To C21U G51U belongs 0.67.
For the variant C21U G51A, the self-cleavage is 0.9.
Next, C21U G48U: 0.1.
To C21U G48A belongs 0.1.
To C21U G48C belongs 0.11.
With C21U G35U, the self-cleavage amounted to 0.57.
To C21U G35A belongs 0.98; to C21U G35C, 0.1.
Next, C21U C31A: 0.06; C21U C31U: 0.97; C21U C31G: 0.14.
To C21U G49A belongs 0.14; to C21U G49C, 0.08; to C21U G49U, 0.14.
For C21A C32U, the self-cleavage is 0.07.
With G22A G53U, the self-cleavage worked out at 0.14.
Turning to G22A G53A, the self-cleavage amounted to 0.51.
To G22A G53C belongs 0.09; to C21G C27U, 0.02.
To C21G C27A belongs 0.04; to C21G C27G, 0.03; to C21G G44U, 0.08.
Consider C21G G44C, for which the self-cleavage was determined as 0.08.
To C21G G44A belongs 0.09; to C21G C52A, 0.1.
To C21G C52G belongs 0.18; to C21G C52U, 0.1; to C21G G19C, 0.02.
Next, C21G G19U: 0.03; C21G G19A: 0.05; C21A G13C: 0.03.
On to C21A G13A, for which the self-cleavage was 0.07.
To C21A G13U belongs 0.04.
For C21G G49U, the self-cleavage was 0.02.
Next, C21G G49C: 0.03; C21G G49A: 0.05.
To G22C G45A belongs 0.03; to G22C G45C, 0.02; to G22A G54C, 0.82.
With G22A G54A, the self-cleavage is 0.77.
For G22A G54U, the self-cleavage amounted to 0.84.
To C21U U37G belongs 1.04; to C21U U37A, 1.07.
Consider C21U U37C, for which the self-cleavage amounted to 1.05.

(Values after the RNAGym collection of RNA variant scans (doi:10.1002/anie.201605470).)
